Laboratory results from ChEMBL document CHEMBL4765343, “Design and synthesis of novel SCM-198 analogs as cardioprotective agents: Structure-activity relationship studies and biological evaluations” (Eur J Med Chem, 2020).
Calls of active or inactive are those of the source. The calls are words filed in the database; no cut-off is given here.

Columns and labels:
H9c2 [1] = assay: Antioxidant activity in rat H9c2 cells assessed as protection against H2O2-induced hypoxic injury by measuring cell viability at 10 uM preincubated for 4 hrs followed by H2O2 stimulation for 1 hr by MTT assay relative to control; type: functional
Procedure, shortened: (§1)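 H9c2 cells at 1 × 10^5 cells/mL, 100 μL per well in triplicate, left 18 h. Compound diluted in DMSO; DMSO alone as negative control. 4 h pretreatment, then 400 nM H2O2 for 1 h. Medium removed and MTT added for 2-4 h, formazan dissolved in DMSO, absorbance at 570 nm. Medium-only wells gave the blank.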

H9c2 [2] = assay: Antioxidant activity in rat H9c2 cells assessed as protection against H2O2-induced hypoxic injury by measuring cell viability at 1 uM preincubated for 4 hrs followed by H2O2 stimulation for 1 hr by MTT assay relative to control; type: functional; procedure, shortened: as §1
H9c2 [3] = assay: Antioxidant activity in rat H9c2 cells assessed as protection against H2O2-induced hypoxic injury by measuring cell viability preincubated for 4 hrs followed by H2O2 stimulation for 1 hr by MTT assay relative to control; type: functional; conditions: time 5 hrs, read-out: ED50 (the source's name)
Procedure, shortened: (§2)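 ED50 taken from log dose against % viability. Viability also reported at the EC50 concentration. Means ± SEM from three independent experiments.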

H9c2 [4] = assay: Cytoprotective activity against H2O2-induced injury in rat H9c2 cells assessed as reduction in LDH release at 10 uM preincubated for 4 hrs followed by H2O2 stimulation for 1 hr by LDH assay; type: functional, cell-based; conditions: time 5.0 hrs
Procedure, shortened: (§3)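 Cells at 5 × 10^4 per well in triplicate, 18 h, then 4 h compound and 1 h H2O2. Model wells had H2O2 without compound; controls had DMSO. 50 μL medium mixed with 2X LDH assay buffer, kept in the dark at 22-25 °C for 10-30 min, read at 490-520 nm. Activity blank-subtracted, normalised to BCA protein of the lysed cells, and expressed relative to model wells.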

H9c2 [5] = assay: Antioxidant activity in rat H9c2 cells assessed as protection against H2O2-induced hypoxic injury by measuring cell viability at ED50 concentration preincubated for 4 hrs followed by H2O2 stimulation for 1 hr by MTT assay relative to control; type: functional; conditions: time 5 hrs; procedure, shortened: as §2
[6] = Apparent volume of distribution during terminal phase in Sprague-Dawley rat at 10 mg/kg, po measured upto 24 hrs by LC-MS/MS analysis; type: ADME, organism-based; conditions: in vivo, read-out: Vz/F
[7] = Apparent volume of distribution during terminal phase in Sprague-Dawley rat at 1 mg/kg, iv measured upto 24 hrs by LC-MS/MS analysis; type: ADME, organism-based; conditions: in vivo
[8] = Cmax in Sprague-Dawley rat at 10 mg/kg, po measured upto 24 hrs by LC-MS/MS analysis; type: ADME, organism-based; set-up: route oral, dose 10 mg/kg, time <=24; conditions: in vivo
[9] = Cmax in Sprague-Dawley rat at 1 mg/kg, iv measured upto 24 hrs by LC-MS/MS analysis; type: ADME, organism-based; set-up: route intravenous, dose 1 mg/kg, time <=24; conditions: in vivo
[10] = AUCinfinity in Sprague-Dawley rat at 10 mg/kg, po measured upto 24 hrs by LC-MS/MS analysis; type: ADME, organism-based; set-up: route oral, dose 10 mg/kg, time <=24; conditions: in vivo
Procedure, shortened: (§4)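 A single 10 mg/kg oral (i.g.) dose was given to male Sprague-Dawley rats, N = 3. Plasma was harvested by centrifugation and measured by LC-MS/MS. Values reported as mean ± SD.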

H9c2 [11] = assay: Antiapoptotic activity in rat H9c2 cells assessed as reduction in H2O2-induced mitochondrial membrane potential loss at 1 uM preincubated for 4 hrs followed by H2O2 stimulation for 1 hr by JC1 staining based fluorescence microscopic analysis; type: functional, cell-based; conditions: time 5.0 hrs
Procedure, shortened: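 Pretreatment 4 h before 400 nM H2O2. Cells washed in cold PBS pH 7.4 and loaded with 0.5 μg/mL JC-1 for 40 min at 37 °C, washed, then viewed at once by fluorescence microscopy. Monomer read at ex 490/em 535 nm, aggregate at ex 525/em 600 nm. Ratio taken from three independent fields per group, mean ± SD.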

[12] = Apparent clearance in Sprague-Dawley rat at 10 mg/kg, po measured upto 24 hrs by LC-MS/MS analysis; type: ADME, organism-based; conditions: in vivo
Mus musculus [13] = assay: (§5) Cardioprotective activity in C57BL/6J mouse model of LAD coronary artery ligation-induced acute myocardial infarction assessed as reduction in myocardial infarct size at 5 mg/kg, ip pretreated for 7 consecutive days followed by LAD coronary artery ligation after compound treatment for another 3 days by TTC staining based assay; type: functional, organism-based; conditions: time 10.0 day
Procedure, shortened: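 Male/female not stated; 8-week C57BL/6J mice given daily ip doses in saline vehicle for 7 d, then permanent LAD ligation, with dosing continued 3 more days to sacrifice. Under isoflurane, hearts perfused with saline plus 40 mM KCl, cut into 4-5 transverse slices, stained with 1% TTC pH 7.4 at 37 °C for 20 min, formalin-fixed; infarct area by planimetry as % of LV area; N = 6-7 per group.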

[14] = Toxicity in C57BL/6J mouse assessed as diarrhea at 5 mg/kg, ip administered for 7 consecutive days; type: organism-based; conditions: in vivo, 168 h, time 7 day
[15] = Oral bioavailability in Sprague-Dawley rat at 10 mg/kg measured upto 24 hrs by LC-MS/MS analysis; type: ADME, organism-based; conditions: in vivo
[16] = AUClast in Sprague-Dawley rat at 1 mg/kg, iv measured upto 24 hrs by LC-MS/MS analysis; type: ADME, organism-based; set-up: route intravenous, dose 1 mg/kg, time <=24; conditions: in vivo
Procedure, shortened: (§6)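 Male Sprague-Dawley rats, fasted, N = 3, given a single 1 mg/kg intravenous dose. Plasma separated by centrifugation and drug quantified by LC-MS/MS. Values reported as mean ± SD.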

Mus musculus [17] = assay: as §5, with “cardiomyocytes damage” for “myocardial infarct size”, “hematoxylin and eosin” for “TTC”; type: functional, organism-based; conditions: time 10.0 day
Procedure, shortened: (§7)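 Eight-week C57BL/6J mice received 5 mg/kg/day i.p. (saline vehicle) for 7 days before permanent LAD ligation, then 3 further days. Paraffin heart sections deparaffinised, stained with hematoxylin 10 min, differentiated in 0.1% HCl, counterstained with eosin 3-5 min, then examined by light microscopy.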

[18] = AUCinfinity in Sprague-Dawley rat at 1 mg/kg, iv measured upto 24 hrs by LC-MS/MS analysis; type: ADME, organism-based; set-up: route intravenous, dose 1 mg/kg, time <=24; conditions: in vivo; procedure, shortened: as §6
[19] = Half life in Sprague-Dawley rat at 10 mg/kg, po measured upto 24 hrs by LC-MS/MS analysis; type: ADME, organism-based; conditions: in vivo
H9c2 [20] = assay: Antiapoptotic activity in rat H9c2 cells assessed as restoration of H2O2-induced bcl-2 downregulation at 1 uM preincubated for 4 hrs followed by H2O2 stimulation for 1 hr by Western blotting analysis; type: functional, cell-based; conditions: time 5.0 hrs
Procedure, shortened: (§8)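 Serum-starved (12 h) H9c2 cells were pretreated 4 h, then exposed to 500 nM H2O2 in DMEM for 1 h. Lysis on ice with protease/phosphatase inhibitors, then 13,000 g at 4 °C for 15 min. 20 μg protein run on 8-12% SDS-PAGE and blotted to PVDF. Probed overnight at 4 °C for caspase-3, pro-caspase-3, Bcl-2 and GAPDH, with chemiluminescent detection.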

Mus musculus [21] = assay: as §5, with “apoptosis of cardiomyocytes” for “myocardial infarct size”, “TUNEL” for “TTC”; type: functional, organism-based; conditions: time 10.0 day
Procedure, shortened: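 C57BL/6J mice, 8 weeks old, given compound i.p. in saline vehicle daily for 7 days, then permanent LAD ligation with body temperature held at 37 °C. Dosing continued 3 more days until sacrifice. Sections treated with proteinase K, then TdT reaction 30 min at 37 °C and DAPI counterstain. TUNEL-positive nuclei in border area counted as % of DAPI nuclei, N = 4 per group.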

Mus musculus [22] = assay: as §5, with “epimyocardium damage” for “myocardial infarct size”, “hematoxylin and eosin” for “TTC”; type: functional, organism-based; conditions: time 10.0 day; procedure, shortened: as §7
[23] = Toxicity in C57BL/6J mouse assessed as loss of body weight at 5 mg/kg, ip administered for 7 consecutive days; type: organism-based; conditions: in vivo, 168 h, time 7 day
[24] = AUClast in Sprague-Dawley rat at 10 mg/kg, po measured upto 24 hrs by LC-MS/MS analysis; type: ADME, organism-based; set-up: route oral, dose 10 mg/kg, time <=24; conditions: in vivo; procedure, shortened: as §4
H9c2 [25] = assay: Cytoprotective activity against H2O2-induced injury in rat H9c2 cells assessed as reduction in LDH release at 1 uM preincubated for 4 hrs followed by H2O2 stimulation for 1 hr by LDH assay; type: functional, cell-based; conditions: time 5.0 hrs; procedure, shortened: as §3
H9c2 [26] = assay: Anti-oxidative effect in rat H9c2 cells assessed as reduction in H2O2-induced MnSOD activity at 10 uM preincubated for 4 hrs followed by H2O2 stimulation for 1 hr by WST-8 assay; type: functional, cell-based; conditions: time 5.0 hrs
Procedure, shortened: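 H9c2 cells (ATCC) grown in high-glucose DMEM with 10% FBS at 37 °C, 5% CO2, used at 80-90% confluence and serum-starved 12 h. Compound given 4 h, then medium replaced by DMEM with 500 nM H2O2 for 1 h. Lysate spun 15,000g for 15 min. Cu/Zn SOD blocked with 1 mmol/L KCN, MnSOD read by WST-8 kit, expressed as U/mg protein.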

[27] = Half life in Sprague-Dawley rat at 1 mg/kg, iv measured upto 24 hrs by LC-MS/MS analysis; type: ADME, organism-based; conditions: in vivo
H9c2 [28] = assay: Antiapoptotic activity in rat H9c2 cells assessed as reduction in H2O2-induced caspase-3 activation at 1 uM preincubated for 4 hrs followed by H2O2 stimulation for 1 hr by Western blotting analysis; type: functional, cell-based; conditions: time 5.0 hrs; procedure, shortened: as §8
H9c2 [29] = assay: Antiapoptotic activity in rat H9c2 cells assessed as restoration of H2O2-induced bcl-2 downregulation at 10 uM preincubated for 4 hrs followed by H2O2 stimulation for 1 hr by Western blotting analysis; type: functional, cell-based; conditions: time 5.0 hrs; procedure, shortened: as §8

N=C(N)NCCCCOC(=O)c1c(F)cc(F)cc1F
Activity (H9c2 [1]): 60.7%
Activity (H9c2 [2]): 69.6%

COc1cc(C(=O)OCCCCNC(=N)N)ccc1OC(C)=O
Activity (H9c2 [1]): 56.4%
Activity (H9c2 [2]): 63.4%

N=C(N)NCCCCOC(=O)c1ccco1
Activity (H9c2 [1]): 53.2%
Activity (H9c2 [2]): 51.1%

Cc1cccc(C(=O)OCCCCNC(=N)N)c1
Activity (H9c2 [1]): 65.8%
EC50 (H9c2 [3]): 0.156 µM
Activity (H9c2 [4]): inactive
Activity (H9c2 [2]): 64.4%
Activity (H9c2 [5]): 57.4%

COc1ccc(OC)c(C(=O)OCCCCNC(=N)N)c1
Activity (H9c2 [1]): 57.7%
Activity (H9c2 [2]): 53.3%

CC(=O)Oc1ccc(C(=O)OCCCCNC(=N)N)cc1
Activity (H9c2 [1]): 52.7%
Activity (H9c2 [2]): 57.8%

COc1ccc(C(=O)OCCCCNC(=N)N)cc1
Activity (H9c2 [1]): 58.6%
Activity (H9c2 [2]): 61.2%

COc1cccc(C(=O)OCCCCNC(=N)N)c1OC
Vd/F [6]: 43.7 L/kg
Activity (H9c2 [1]): 65.3%
Vz/F [7]: 3.766 L/kg
Cmax [8]: 0.621 µg/mL
Cmax [9]: 0.764 µg/mL
AUC(0-inf) [10]: 1.68 µg·h/mL
Activity (H9c2 [11]): Active
CL/F [12]: 5.57 L/h/kg
EC50 (H9c2 [3]): 0.142 µM
Activity (Mus musculus [13]): Active
Activity [14]: Non-Toxic
bioavailability [15]: 18.5%
AUC(0-t) at 24 h [16]: 0.882 µg·h/mL
Activity (Mus musculus [17]): Active
AUC(0-inf) [18]: 0.895 µg·h/mL
half-life [19]: 4.87 h
Activity (H9c2 [20]): Active
Activity (Mus musculus [21]): Active
Activity (Mus musculus [22]): Active
Activity [23]: Non-Toxic
AUC(0-t) at 24 h [24]: 1.63 µg·h/mL
Activity (H9c2 [2]): 69.3%
Activity (H9c2 [25]): Active
Activity (H9c2 [26]): Active
Activity (H9c2 [5]): 62.8%
half-life [27]: 1.63 h
Activity (H9c2 [28]): Active

COc1cc(C(=O)OCCN(C)C)cc(OC)c1O
Activity (H9c2 [1]): 48.5%
Activity (H9c2 [2]): 47.8%

COc1cc(C(=O)OCCCN(C)C)cc(OC)c1O
Activity (H9c2 [1]): 61.7%
Activity (H9c2 [2]): 55.2%

COc1cc(C(=O)OCCNC(=N)N)cc(OC)c1O
Activity (H9c2 [1]): 61.9%
Activity (H9c2 [2]): 53.6%

CC(=O)Oc1ccccc1C(=O)OCCCCNC(=N)N
Activity (H9c2 [1]): 58.3%
Activity (H9c2 [2]): 57.8%

N=C(N)NCCCCOC(=O)C12CC3CC(CC(C3)C1)C2
Activity (H9c2 [1]): 56.8%
Activity (H9c2 [2]): 58.2%

COc1cc(C(=O)OCCOCCNC(=N)N)cc(OC)c1O
Activity (H9c2 [1]): 69.8%
Activity (H9c2 [29]): inactive
EC50 (H9c2 [3]): 0.151 µM
Activity (H9c2 [2]): 63.4%
Activity (H9c2 [5]): 58.8%

COc1cc(C(=O)OCC2CCN(C(=N)N)CC2)cc(OC)c1OC(C)=O
Activity (H9c2 [1]): 47%
Activity (H9c2 [2]): 42.7%

N=C(N)NCCCCO
Activity (H9c2 [1]): 51.4%
Activity (H9c2 [2]): 46.8%

CCN(CC)CCOC(=O)c1cc(OC)c(O)c(OC)c1
Activity (H9c2 [1]): 66.8%
EC50 (H9c2 [3]): 0.207 µM
Activity (H9c2 [2]): 61.1%
Activity (H9c2 [5]): 51.7%
